Bioassay records as filed in PubChem BioAssay.
Compounds with a hit are over-represented: about 2.2% of the library has one in this group of screens.
Diaphorase inh – diaphorase inhibition or chemical oxidation counter-screen; 190,000 compounds, 0.69% hits; diaphorase resazurin-to-resorufin fluorescence, NADH, 16 min; bacterial (C. kluyveri) enzyme, not human; inhibition, % at 20 µM;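 active = primary screen inhibition at 20 µM above a set limit, cut at about 50% in these data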;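 also: plate controls were DMSO with full reaction for no effect and wells lacking NADH for full effect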
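Assay system – diaphorase enzyme from Clostridium kluyveri · Amount – diaphorase 0.14 U/mL (working solution) · Times – reaction incubation of 16 min at room temperature · Controls – No-NADH positive control and DMSO neutral control · Signal – resorufin fluorescence 544/590 nm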
Diaphorase act – activates diaphorase or chemically reduces, flagging diaphorase assay artifacts; 190,000 compounds, 0.005% hits; Diaphorase/resazurin coupled assay, resorufin fluorescence, 16 min; active compounds read high; 1 = vehicle wells, 0 = NADH-free wells; AID 1229; activation factor at 20 µM;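 active = diaphorase activity raised at least twofold by the compound at 20 µM; inactive = activation factor below 2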
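Material: purified diaphorase enzyme from Clostridium kluyveri / Medium: HEPES pH 7.4 buffer with MgCl2 and Tween 20 / Schedule: enzyme reaction of 16 min at room temperature / Measured by: resorufin fluorescence, excitation 544 nm, emission 590 nm / Evaluation: rise in resorufin formation, marking diaphorase activation or chemical reduction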
PMI act hi M6P – PMI (human) activation, high substrate | P34949 | 190,000 compounds, 0.34% hits | AID 1216 | coupled PMI enzyme assay, resazurin fluorescence, 20 min; active compounds read high; 1 = untreated enzyme, 0 = substrate-free blank | activation factor at 20 µM;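 active = activation factor of 2 or more at 20 µM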
Target sequence (P34949 whole entry, looked up): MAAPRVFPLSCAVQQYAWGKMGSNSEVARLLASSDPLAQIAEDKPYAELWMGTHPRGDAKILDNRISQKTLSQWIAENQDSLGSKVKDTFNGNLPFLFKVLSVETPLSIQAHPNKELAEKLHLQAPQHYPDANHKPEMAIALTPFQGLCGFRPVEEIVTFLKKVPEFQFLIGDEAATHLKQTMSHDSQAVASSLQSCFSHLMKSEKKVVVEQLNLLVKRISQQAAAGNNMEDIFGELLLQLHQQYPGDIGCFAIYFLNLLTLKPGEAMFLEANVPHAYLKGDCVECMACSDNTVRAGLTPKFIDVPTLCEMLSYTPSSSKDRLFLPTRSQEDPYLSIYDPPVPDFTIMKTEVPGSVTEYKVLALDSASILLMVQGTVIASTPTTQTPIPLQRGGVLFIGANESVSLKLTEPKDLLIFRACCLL
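Test system: human phosphomannose isomerase with PGI, G6PDH, diaphorase coupling enzymes; amount: 15 ng/mL PMI; incubation: enzyme reaction with compound 20 min at room temperature; technique: resorufin fluorescence (Ex 544/Em 590 nm) from resazurin via diaphorase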
G6PDH CS – inhibits Leuconostoc G6PDH, flagging false hits in G6PDH-based assays; Purified L. mesenteroides G6PDH, diaphorase/resazurin coupled fluorescence, 45 min; AID 1020; 200,000 compounds, 0.12% hits; inhibition, % at 5 µM; in the data active = inhibition above about 50%
ROMK primary – human ROMK K+ channel modulation, primary screen; 130,000 compounds, 2% hits; AID 1918; B-score at 10 µM; Tet-inducible ROMK, thallium flux fluorescence; actives lie on both sides; P48048;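 active = signal ratio slope over the read window, or its plate-corrected B-score, at least 3 SD from the plate mean, either direction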;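 also: B-score of the F/F0 ratio slope over 7 to 12 s after thallium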
PMI act – increases human mannose-6-phosphate isomerase activity | purified human PMI, coupled resazurin fluorescence, 20 min; active compounds read high; 1 = vehicle control, 0 substrate-free wells | activation factor at 20 µM | 190,000 compounds, 0.005% hits | P34949 | AID 1214;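 active = activation factor of 2 or more at 20 µM, relative to plate controls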
ROMK hit retest – confirmation of human ROMK potassium channel modulators. ROMK thallium flux, fluorescence ratio; active compounds read low. shares compounds with ROMK primary. normalized thallium flux (F/F0 slope) at 10 µM. 3,000 compounds, 54% hits;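 active = Flux at 10 µM at least 3 SD below or above vehicle control mean in one or both replicates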
* marks the source's active call; other numbers are inactive results; ? = inconclusive; nt = no result shown.

SMILES	Diaphorase inh	Diaphorase act	PMI act hi M6P	G6PDH CS	ROMK primary	PMI act	others
CCNC(=O)C1OC(n2cnc3c(N)ncnc32)C(O)C1O (stereo not drawn)	nt	nt	nt	nt	4.3*	nt	ROMK hit retest=?
Cc1ccc2c(c1)C1CN(C)CCC1N2C(=O)/C(C#N)=C/c1ccc2c(c1)OCO2 (stereo not drawn)	2	1	0.9	4	-3.1*	1	ROMK hit retest=0.053*
O=C(CN1CCCCC1)c1ccccc1F	8	0.9	2.3*	-3	nt	1.6
CN(C)c1ccc(-[n+]2c(-c3ccccc3)cc(-c3ccccc3)cc2-c2ccccc2)cc1	-14	1.1	1.1	6	-2.2*	1	ROMK hit retest=0.036*
CCCCn1c(C)c(C(=O)OCC)c2c(CN3CCOCC3)c(O)ccc21	8	0.9	0.9	-2	-2.3*	0.9	ROMK hit retest=0.066*
O=c1[nH]c(=S)n(-c2ccc(Br)cc2)c(O)c1C=Nc1ccc(N2CCOCC2)cc1	19	0.8	0.8	2	0.0084	1	ROMK hit retest=0.064*
Cc1cccc(N2C(=O)NC(=O)/C(=C/c3cc4c(cc3[N+](=O)[O-])OCO4)C2=O)c1	27	0.7	0.8	1	-2.8*	1	ROMK hit retest=0.056*
C=C(COC(=O)CCC(=O)O)CC1CC(O)[C@]2(C)OC3CC4OC5C[C@]6(C)O[C@]7(C)CCC8OC9C[C@]%10(C)OC%11C(C)=CC(=O)OC%11CC%10OC9C[C@@H](C)C8OC7CC6O[C@]5(C)C/C=C\C4OC3CC2O1 (stereo partly drawn)	nt	nt	nt	nt	nt	nt	ROMK hit retest=0.081
CC(=O)c1ccc(OC(C)C)c(Cc2c(O)[nH]c(=S)[nH]c2=O)c1	2	1	2.1*	13	0.0044	1.5
CN(C)C(=O)Oc1cccc2c(OC(=O)N(C)C)cccc12	15	0.8	1	13	0.72	0.9
CCc1c(C(=O)NN2C(=O)C3C4CCC(O4)C3C2=O)csc1C (stereo not drawn)	3	1	1	11	0.64	1
Cc1c(N=Nc2c(O)n(Cc3ccccc3)c(=O)[nH]c2=O)c(=O)n(-c2ccccc2)n1C	6	0.9	0.9	33	0.81	1.1
CCCCCSc1cc(O)c(C(CNC)C(C)C)cc1OC (stereo not drawn)	9	0.9	0.8	9	-3.2*	0.9	ROMK hit retest=0.057*
Cc1c(C(=O)C(=O)N2CCC3(CC2)OCCO3)c2ccccc2n1C	0	1	0.9	3	-0.11	0.9
CCOc1ccc(N2C(=O)/C(=C\c3cccs3)C(=O)NC2=S)cc1	22	0.8	2.2*	4	0.54	1.6
CCOCCCNC(=O)C1c2cc(OC)c(OC)cc2C(=O)N2CCCCC12 (stereo not drawn)	7	0.9	1	-3	0.11	0.9
O=C(CN1CCCCC1)c1ccc(OC(F)F)cc1	6	0.9	1.2	-10	nt	1.2
O=C(CN1CCCCC1)c1cccc(Br)c1	13	0.9	1.4	-6	nt	1.5
O=C(COc1ccccc1)N1CCN(C2CCCC2)CC1	15	0.9	1	-6	nt	0.9
CN[C@H]1C[C@H]2O[C@@](C)([C@H]1OC)n1c3ccccc3c3c4c(c5c6ccccc6n2c5c31)C(=O)NC4	42	0.6	0.7	19	21*	0.8
CCN(CC)c1ccc(CNCCc2ccc(F)cc2)cc1	8	0.9	1	-7	-2.8*	1	ROMK hit retest=0.054*
O=C1NC(=O)C(=Cc2cc3c(cc2[N+](=O)[O-])OCO3)C(=O)N1	37	0.6	0.6	5	0.31	0.8
O=C(COc1ccc2ccccc2c1)N1CCN(C2CCN(Cc3ccccc3)CC2)CC1	9	0.9	0.8	-18	-3*	0.8	ROMK hit retest=0.061*
CCOC(=O)c1c(-n2c(C)cc(C=C3C(=O)NC(=O)NC3=O)c2C)sc2c1CCCC2	10	0.9	1.1	5	-4.7*	1.1	ROMK hit retest=?
CN1CCc2nc3sc(C#N)c(N)c3c(-c3cccs3)c2C1	34	0.7	1.3	4	3	1.1	ROMK hit retest=?
COc1ccc(-n2c(O)c(C=Nc3c(C)n(C)n(-c4ccccc4)c3=O)c(=O)[nH]c2=O)cc1	11	0.9	0.9	5	nt	1
